# High-throughput results from PubChem BioAssay.
# Scp1 inh = inhibitors of human Scp-1 phosphatase; AID 493091; hit rate 0.88% among 340,000; Q9GZU7; Recombinant Scp1, phosphopeptide, malachite green phosphate absorbance; inhibition, % at 20 µM;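 active = inhibition above about 50% at 20 µM, limit read from the data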;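 note: plate controls were DMSO wells with enzyme for no effect and wells lacking enzyme for full effect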
#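 System: truncated SCP-1 phosphatase (76-261aa); medium: Tris acetate buffer pH 5.5 with MgCl2 and Tween-20; incubation: 45 min room-temperature reaction, 5 min colour, 30 min stabiliser; compound: single 20 µM dose, 1% DMSO; reagent: Phosphorylated 17-residue peptide substrate; read-out: % inhibition at 20 µM; technique: colorimetric free-phosphate detection, absorbance 630 nm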
# DNMT1 inh = inhibitors of human DNMT1. DNMT1 molecular beacon, Hinp1I cleavage, fluorescence. inhibition (reported as % activation of signal), % at 10 µM. P26358. hit rate 0.83% among 360,000. AID 588458; in the data active = inhibition above about 50%
# Target sequence (P26358 504-1616 limits assumed): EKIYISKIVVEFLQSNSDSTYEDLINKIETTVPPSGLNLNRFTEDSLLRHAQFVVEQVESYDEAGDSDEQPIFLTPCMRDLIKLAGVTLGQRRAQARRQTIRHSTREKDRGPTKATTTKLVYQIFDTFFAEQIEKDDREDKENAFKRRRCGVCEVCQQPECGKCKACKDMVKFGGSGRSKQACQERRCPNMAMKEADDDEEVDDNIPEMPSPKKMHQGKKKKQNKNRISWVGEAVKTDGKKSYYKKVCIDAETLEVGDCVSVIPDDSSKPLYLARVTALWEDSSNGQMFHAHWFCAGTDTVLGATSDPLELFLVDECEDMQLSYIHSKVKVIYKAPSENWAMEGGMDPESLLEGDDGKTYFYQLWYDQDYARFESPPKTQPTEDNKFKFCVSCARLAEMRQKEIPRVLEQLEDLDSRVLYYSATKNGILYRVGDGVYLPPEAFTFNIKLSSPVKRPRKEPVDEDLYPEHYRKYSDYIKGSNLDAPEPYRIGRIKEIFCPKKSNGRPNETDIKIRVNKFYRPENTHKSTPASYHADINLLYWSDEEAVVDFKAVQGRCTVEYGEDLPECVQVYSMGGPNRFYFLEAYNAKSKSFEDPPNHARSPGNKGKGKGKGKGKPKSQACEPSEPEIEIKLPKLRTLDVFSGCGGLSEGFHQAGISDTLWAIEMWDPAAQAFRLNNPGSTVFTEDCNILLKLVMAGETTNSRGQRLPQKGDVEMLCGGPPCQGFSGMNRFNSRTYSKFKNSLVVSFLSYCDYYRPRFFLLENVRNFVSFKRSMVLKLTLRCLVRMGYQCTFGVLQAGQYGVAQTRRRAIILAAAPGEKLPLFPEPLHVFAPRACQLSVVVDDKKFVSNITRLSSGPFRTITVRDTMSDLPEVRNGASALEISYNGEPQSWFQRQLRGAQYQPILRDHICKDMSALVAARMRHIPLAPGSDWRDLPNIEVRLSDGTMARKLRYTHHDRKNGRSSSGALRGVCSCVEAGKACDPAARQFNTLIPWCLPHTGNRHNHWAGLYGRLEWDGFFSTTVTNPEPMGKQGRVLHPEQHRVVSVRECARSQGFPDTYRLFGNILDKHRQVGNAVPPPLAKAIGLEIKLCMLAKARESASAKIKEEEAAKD
# GRK2 aptamer HTS = inhibitors of human GRK2 displacing RNA aptamer; bead flow cytometry, FAM-aptamer displacement from GRK2; hit rate 0.59% among 330,000; P25098; inhibition of aptamer binding, % at 10 µM;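 active = inhibition of aptamer binding above 40%, roughly 3 SD of noise, on plates passing a quality check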;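 note: median bead fluorescence of bound FAM aptamer so fluorescent compounds give negative values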
# STEP inh = STEP (human) phosphatase inhibition. AID 588621. inhibition, % at 20 µM. recombinant STEP, OMFP fluorogenic substrate, fluorescence. hit rate 0.25% among 360,000;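 active = inhibition at 20 µM, scaled per plate between control wells, above about 37%, limit read from the data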;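 note: 0% = DMSO with enzyme and substrate and 100% = substrate only without enzyme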
#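 System: STEP (striatal-enriched tyrosine phosphatase) enzyme, cell-free; medium: Bis-Tris pH 6.0 buffer with DTT, detergent; dosing: 20 µM, 1% DMSO; times: reaction 20 min, ambient temperature; detection: fluorescence, 480/540 nm; read-out basis: normalized % inhibition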
# LMPTP inh = LMPTP (human) inhibition; recombinant LMPTP-A, OMFP fluorogenic substrate, fluorescence intensity; P24666; inhibition, % at 20 µM; AID 651560; hit rate 0.22% among 360,000;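 active = compounds that cut the enzyme signal by at least half of the control window in the single-dose screen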;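 note: plate controls were DMSO wells with enzyme plus substrate for no effect and substrate without enzyme for full effect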
#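 Assay system: LMPTP-A phosphatase enzyme | Input: 0.625 nM enzyme | Also added: Fluorogenic phosphatase substrate OMFP at 400 µM final | Compound dosing: One test concentration per compound, 20 µM, with 3% DMSO overall | Schedule: 50 min enzyme reaction at room temperature, protected from light | Signal: Fluorescence intensity | Benchmarks: no-enzyme and uninhibited controls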
# SUMO1-SIM PPI = SUMO1-SIM interaction modulation; P63165; SUMO1 binding to a labelled peptide, TR-FRET, 1 h; inhibition, % at 20 µM; hit rate 0.33% among 360,000; AID 602429; in the data active = inhibition above about 37%
# GRK2 inh confirm = human GRK2 inhibition confirmation, cherry pick 1; shares compounds with GRK2 aptamer HTS; bead-bound GRK2, FAM-aptamer displacement, flow cytometry; aptamer displacement, % at 10 µM; hit rate 4% among 2,000;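 active = aptamer displacement above 40%, near three times the noise of non-fluorescent compounds, on plates passing quality checks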;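 note: negative values mostly reflect intrinsic compound fluorescence rather than true enhancement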
# Aptamer quench = fluorescent aptamer quenching in GRK2 counter-screen dose response | Fluorescent RNA aptamer beads, flow cytometry; active compounds read high | shares compounds with GRK2 aptamer HTS | fluorescence change (kMESF span), kMESF (concentration not given with the values) | 110 tested, under 10 active;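 active = compounds whose bead fluorescence drops by more than 37 kMESF across the dose range, marking them as dye quenchers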
# Aptamer quench SP = quenches fluorescent RNA aptamer, GRK2 hit artifact. shares compounds with GRK2 aptamer HTS. Carboxyfluorescein RNA aptamer on beads, flow cytometry quenching; active compounds read low. fluorescence response (% of DMSO), % at 10 µM. 2,000 tested, under 10 active;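 active = compounds that quench the bead-bound fluorescent RNA probe, cutting fluorescence to under half of the solvent control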;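 note: counterscreen run without GRK2 so only probe quenching by compound is measured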
# GRK2 CP2 = confirmation of human GRK2 inhibitors binding RNA aptamer site; shares compounds with GRK2 aptamer HTS; bead-bound GRK2, FAM-aptamer displacement, flow cytometry; inhibition of aptamer binding, % at 10 µM; 360 tested, under 10 active;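 active = inhibition of aptamer binding above 40%, about triple the noise seen with nonglowing compounds, on plates passing quality control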;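 note: negative values mostly come from compounds that fluoresce themselves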
# FAM quench SP = quenches fluorescent RNA aptamer, GRK2 hit artifact | fluorescence response vs DMSO, % at 10 µM | shares compounds with GRK2 aptamer HTS | carboxyfluorescein RNA aptamer beads, flow cytometry quenching; active compounds read low | 360 tested, under 10 active;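 active = response vs DMSO under 50%, meaning signal dropped by over half, treated as fluorescence quencher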;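 note: labelled aptamer on streptavidin beads without GRK2 as a quench counter-screen; 100% = bead fluorescence of DMSO wells and lower means quenching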
# Numbers without * were called inactive; . = no result shown. Rows were chosen to be rich in hits. Some 2.1% of all compounds tested hit in one or more screens of this group.
SMILES,Scp1 inh,DNMT1 inh,GRK2 aptamer HTS,STEP inh,LMPTP inh,SUMO1-SIM PPI,GRK2 inh confirm,Aptamer quench SP,others
Cc1cccc(C)c1NC(=O)CCS(=O)(=O)c1ccc(Br)cc1,-9,-1,2,0,-1,-2,.,.,
C=CC1=CCN(S(=O)(=O)C(C)(C)C)[C@H]1CCO,.,-2,.,-1,-2,3,.,.,
COC(=O)c1cc(=O)nc2sc3ccccc3n12,0,4,0,-3,0,2,.,.,
CCOCCCNC(=O)C(NC(=O)C1CCC(=O)N1)c1ccc(C)cc1 (centres undefined),0,4,45*,-1,-1,3,3,95,
COc1ccc(CC(=O)NC2CC(C)(C)NC(C)(C)C2)cc1,-6,0,42*,0,-3,3,0,99,
CC12CCC(c3n[nH]c(=S)nc31)C2(C)C (centres undefined),-2,2,73*,-4,-2,2,.,.,GRK2 CP2=9;FAM quench SP=98
O=C1CCC[C@@H]2C[C@@]3(C[C@@H]4CCN1[C@H]24)Nc1cc(Cl)c(Cl)cc1NC3=NCc1ccccc1,3,-26,.,0,4,7,.,.,
O=C(CN1CCc2ccccc2C1)Nc1ccccc1C(F)(F)F,-12,-2,48*,0,0,5,4,93,
CCN(CC)c1ccc(N=C2C=CC(=O)C=C2NC(C)=O)cc1,-3,-9,.,-1,7,-29,.,.,
Cn1nccc1C(=O)Nc1ccc2c(c1)OCCO2,-4,-1,100*,-2,0,-6,3,95,
CCOC(=O)C1CCCN(CCC(C)c2ccccc2)C1 (centres undefined),-4,3,78*,0,1,-4,2,102,
O=C(/C=C/c1ccco1)NCc1ccco1,47,24,60*,10,0,3,0,93,
COc1ccc(NC(=O)N(C)C[C@H]2Oc3ccc(NC(=O)CCC(F)(F)F)cc3C(=O)N([C@H](C)CO)C[C@@H]2C)cc1,-3,1,73*,-1,1,-3,.,.,GRK2 CP2=8;FAM quench SP=101
O=S(=O)(NC1CC(NS(=O)(=O)OCC(Cl)(Cl)Cl)C2CCCCC12)OCC(Cl)(Cl)Cl (centres undefined),-9,-5,74*,-1,-6,3,-3,100,
COc1cccc(CC2(CO)CCCN(Cc3[nH]c4ccc(C)cc4c3C)C2)c1 (centres undefined),9,-5,40,-1,3,-2,-10,92,
CC[C@H](C)/C=C/C1=CC2=C(Cl)C(=O)[C@@]3(C)OC(=O)C(C(=O)[C@H](C)[C@@H](C)O)=C3C2=CO1,-13,21,69*,-4,2,-3,3,104,
COc1cccc(C=NNC(=O)C(C)SC(C)C(=O)NN=Cc2cccc(OC)c2)c1 (centres undefined),1,0,.,2,0,-5,.,.,
COc1ccc(C(=O)O)cc1N1C(=O)Nc2ccccc2N1O,-4,-2,78*,2,-2,0,0,100,
CCCOC(=O)c1cc(-c2ccc(/C=C3/C(=O)N(C)C(=O)C(C#N)=C3C)o2)ccc1Cl,10,-5,52*,-2,1,8,0,96,
